Data set [1] relates to Schistosoma mansoni. Put plainly: Antischistosomal activity against adult stage of Schistosoma mansoni cercariae at 10 uM after 72 hrs by microscopic analysis. In kind it is functional, organism-based. The method in brief: (§1)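 Newly transformed schistosomula and cultured adult S. mansoni were exposed in vitro to compound at 10 μM.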
A short description of data set [2]: Kinetic solubility of compound in 0.01 M HCL at 10 mg/ml at pH 2 by nephelometry. The data set is classed as physicochemical. The settings on record: read-out: Kinetic_solubility. The method in brief: (§2)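 DMSO solutions of compound spiked into pH 6.5 phosphate buffer or 0.01 M HCl (approx. pH 2.0); nephelometry read-out, reported as a solubility concentration range.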

The nature of data set [3]: Kinetic solubility of compound in pH 6.5 phosphate buffer at 10 mg/ml by nephelometry. The settings on record: read-out: Kinetic_solubility. In kind it is physicochemical. The method, boiled down:
as §2

Data set [4] has as its system Schistosoma mansoni. Put plainly: Antischistosomal activity against Schistosoma mansoni cercariae infected in NMRI mouse assessed as worm burden reduction at 100 mg/kg, po administered as single dose on day 49 of post infection and measured on day 21 of post treatment relative to control. The data set is classed as functional. Also noted: scale not given: the % may be the effect or the level left. The method, boiled down:
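Single 100 mg/kg oral dose given to S. mansoni-infected mice; in vivo activity read as worm burden reduction versus an untreated control group, with statistical comparison to control.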

A further data set relates to L6. Put plainly: Cytotoxicity against rat L6 cells up to 200 uM. In kind it is cell-based. The method, boiled down:
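Growth inhibition of rat L6 myoblasts was used as the host-cell cytotoxicity measure, testing compound at concentrations up to 200 μM.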

Data set [5] concerns Schistosoma mansoni. Put plainly: Antischistosomal activity against newly transformed Schistosoma mansoni cercariae at 10 uM after 72 hrs by microscopic analysis. In kind it is functional, organism-based. The method in brief:
as §1

Data set [6] is described as follows: Intrinsic clearance in mouse liver microsomes assessed per mg protein after 60 mins in presence of NADPH. In kind it is ADME, Microsome. The settings on record: 1 h. The method in brief:
(§3)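 In vitro intrinsic clearance determined in human and in mouse liver microsomes. Control incubations run without NADPH co-factor; parameters were not derived where compound was lost in those co-factor-free controls.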

Data set [7] is described as follows: Intrinsic clearance in human liver microsomes assessed per mg protein after 60 mins in presence of NADPH. The data set is classed as ADME, Microsome. The settings on record: 1 h. The method in brief:
as §3
On the technique in general: Microsomes from liver hold many membrane-bound enzymes, among them those of drug oxidation.

In data set [8] the test system is Schistosoma mansoni. Put plainly: Antischistosomal activity against adult stage of Schistosoma mansoni cercariae after 72 hrs by microscopic analysis. In kind it is functional.
Data set [9] deals with Schistosoma mansoni. The data set can be described thus: Antischistosomal activity against adult stage of Schistosoma mansoni infected in NMRI nude mouse administered as single oral dose on day 49 of post infection. The data set is classed as functional. The note with it: 1176 h.

The results in this text go back to ChEMBL document CHEMBL4325878, “SAR of a new antischistosomal urea carboxylic acid” (Bioorg Med Chem Lett, 2018).

The LC50 is the concentration lethal to half of the exposed cells or organisms. The term ED50 denotes the dose at which the effect has come halfway, by size or by number of responders.

Converted amounts (≈) assume the structure as drawn. The source made the active and inactive calls. The calls are words filed in the database; no cut-off is given here. A value given as a limit tells only on which side of the number the result lay.

On to `CCOC(=O)C(C)(C)NC(=O)Nc1ccc(F)c(C(F)(F)F)c1`, for which the outcome in the data set with Schistosoma mansoni [1] and in the data set on Schistosoma mansoni [5] was inactive. The solubility kinetic in data set [2] and in [3] was 3.1 to 6.3 µg/mL (≈ 9.22 to 18.7 µM) in each case. Further, the values for the Activity in the data set on Schistosoma mansoni [4] and in the data set with L6 were 70% and “Non-Toxic”, respectively.
Consider `O=C(Nc1ccc(F)c(C(F)(F)F)c1)NC1(C(=O)O)CC1`, for which the outcome with Schistosoma mansoni [1] and with Schistosoma mansoni [5] was inactive. Also, the solubility kinetic in data set [2] and in data set [3] was greater than 100 µg/mL in each case. The Activity was 4% in the data set on Schistosoma mansoni [4] and “Non-Toxic” in the data set on L6. The microsomal intrinsic clearance in data set [6] and in data set [7] was less than 7 µL/min throughout.
As to `O=C(C1CCCCC1)N1CC(=O)N2CCc3ccccc3C2C1` (stereo not given) [PRAZIQUANTEL], the LC50 in the data set on Schistosoma mansoni [8] amounted to 77 nM. Further, in the data set with Schistosoma mansoni [4], the Activity was found to be 15%.
With `CC(C)(NC(=O)Cc1ccc(F)c(C(F)(F)F)c1)C(=O)O`, the result in the data set on Schistosoma mansoni [1] and with Schistosoma mansoni [5] was inactive. Besides, the solubility kinetic in data set [2] lay within 50 to 100 µg/mL (≈ 163 to 325 µM); in data set [3] it was 25 to 50 µg/mL (≈ 81.4 to 163 µM). For the same compound, the results for the Activity in the data set with Schistosoma mansoni [4] and with L6 were 0% and “Non-Toxic”, respectively. Besides, the microsomal intrinsic clearance in data set [6] and in data set [7] was less than 7 µL/min throughout.
As for `CC(C)(C(=O)O)n1c(=O)[nH]c2cc(C(F)(F)F)c(F)cc21`, the result with Schistosoma mansoni [1] and in the data set on Schistosoma mansoni [5] was inactive. Further, the solubility kinetic in data set [2] was 50 to 100 µg/mL (≈ 163 to 327 µM); in data set [3], greater than 100 µg/mL. The Activity in the data set on Schistosoma mansoni [4] is 0%; in the data set on L6 it was “Non-Toxic”. Besides, the microsomal intrinsic clearance in data set [6] and in [7] was less than 7 µL/min each time.
On to `CC(C)(C(=O)O)N1Cc2cc(F)c(C(F)(F)F)cc2NC1=O`, for which the outcome with Schistosoma mansoni [1] and with Schistosoma mansoni [5] was inactive. The solubility kinetic was 50 to 100 µg/mL (≈ 156 to 312 µM) in [2] and greater than 100 µg/mL in data set [3]. In addition, the Activity in the data set on Schistosoma mansoni [4] is on record as 0%; with L6 it was “Non-Toxic”. Further, the microsomal intrinsic clearance in data set [6] and in [7] was less than 7 µL/min each time.
For the compound `O=C(Nc1ccc(F)c(C(F)(F)F)c1)NC1(C(=O)O)CCC1`, the outcome in the data set with Schistosoma mansoni [1] and in the data set with Schistosoma mansoni [5] was inactive. In addition, the figures for the solubility kinetic in data set [2] and in data set [3] were 50 to 100 µg/mL (≈ 156 to 312 µM) and greater than 100 µg/mL, respectively. Moreover, the values for the Activity with Schistosoma mansoni [4] and in the data set on L6 were 21% and “Non-Toxic”, respectively. The results for the microsomal intrinsic clearance in data set [6] and in data set [7] were less than 7 µL/min and 7 µL/min, respectively.
`CC(C)(C(=O)O)N1CCCN(c2ccc(F)c(C(F)(F)F)c2)C1=O`: the result in the data set on Schistosoma mansoni [1] and in the data set with Schistosoma mansoni [5] was inactive. Moreover, the solubility kinetic in [2] and in data set [3] was greater than 100 µg/mL in each case. Moreover, the Activity with Schistosoma mansoni [4] is 14%; in the data set with L6, “Non-Toxic”. The microsomal intrinsic clearance in data set [6] and in data set [7] was less than 7 µL/min throughout.
Regarding `O=C(O)CNC(=O)Nc1ccc(F)c(C(F)(F)F)c1`, the outcome in the data set on Schistosoma mansoni [1] and in the data set on Schistosoma mansoni [5] was inactive. The solubility kinetic in [2] and in data set [3] was greater than 100 µg/mL each time. The figures for the Activity in the data set with Schistosoma mansoni [4] and with L6 were 49% and “Non-Toxic”, respectively. Further, the microsomal intrinsic clearance in data set [6] and in [7] was less than 7 µL/min in each case.
`CC(C)(NC(=O)Nc1ccc(F)c(C(F)(F)F)c1)C(N)=O`: the result in the data set with Schistosoma mansoni [1] and in the data set with Schistosoma mansoni [5] was inactive. Moreover, the solubility kinetic in data set [2] and in data set [3] was 50 to 100 µg/mL (≈ 163 to 325 µM) throughout. Besides, the results for the Activity in the data set with Schistosoma mansoni [4] and in the data set on L6 were 38% and “Non-Toxic”, respectively. Further, the microsomal intrinsic clearance came to 18 µL/min in data set [6] and 19 µL/min in data set [7].
In the data set with Schistosoma mansoni [9], `CC1(C)NC(=O)N(c2ccc(F)c(C(F)(F)F)c2)C1=O` came in with an ED50 of 172 mg/kg.
Turning to `CC(C)(CC(=O)Nc1ccc(F)c(C(F)(F)F)c1)C(=O)O`, the result in the data set on Schistosoma mansoni [1] and with Schistosoma mansoni [5] was inactive. In addition, the solubility kinetic in data set [2] and in data set [3] was 25 to 50 µg/mL (≈ 81.4 to 163 µM) throughout. Besides, the Activity in the data set with Schistosoma mansoni [4] is given as 42%; with L6, “Non-Toxic”. Also, the microsomal intrinsic clearance in data set [6] and in data set [7] was less than 7 µL/min each time.
In the case of `CC(C)(NC(=O)Nc1ccc(F)c(C(F)(F)F)c1)C(=O)O`, the result in the data set on Schistosoma mansoni [1] and in the data set with Schistosoma mansoni [5] was inactive. In addition, the solubility kinetic is 25 to 50 µg/mL (≈ 81.1 to 162 µM) in [2] and greater than 100 µg/mL in data set [3]. For the same compound, the microsomal intrinsic clearance in data set [6] and in data set [7] was less than 7 µL/min each time.
Consider `CC(C)(NC(=O)Nc1ccccc1)C(=O)O`, for which the outcome with Schistosoma mansoni [1] and with Schistosoma mansoni [5] was inactive. The figures for the solubility kinetic in data set [2] and in [3] were greater than 100 µg/mL and 50 to 100 µg/mL (≈ 225 to 450 µM), respectively. Further, the values for the Activity with Schistosoma mansoni [4] and with L6 were 20% and “Non-Toxic”, respectively. For the same compound, the microsomal intrinsic clearance in data set [6] and in data set [7] was less than 7 µL/min each time.
